From ChEMBL document CHEMBL3272327, “Hypocholesterolemic activity of 1,3-bis(substituted phenoxy)-2-propanones” (J Med Chem, 1976)

Columns and labels:
Rattus norvegicus [1] = test: Hypocholesterolemic activity in Sprague-Dawley rat assessed as serum cholesterol level at 10 mg/kg/day, po administered via intubation measured on day 4 by Liebermann-Burchard reaction (reference value: 100%); format: functional
Rattus norvegicus [2] = test: Hypocholesterolemic activity in Sprague-Dawley rat assessed as serum cholesterol level at 10 mg/kg/day, po administered via intubation measured on day 10 by Liebermann-Burchard reaction (reference value: 100%); format: functional
Rattus norvegicus [3] = test: Hypocholesterolemic activity in Sprague-Dawley rat assessed as serum cholesterol level at 10 mg/kg/day, po administered via intubation measured on day 16 by Liebermann-Burchard reaction (reference value: 100%); format: functional
Rattus norvegicus [4] = test: Effect on epididymis and vas deferens weight in rat at 10 mg/kg/day administered for 16 days measured 24 hrs after last drug dosage relative to total body weight (reference value: 0.24 +/- 0.07%); format: ADME, organism-based; conditions: in vivo
Rattus norvegicus [5] = test: Effect on testes weight in rat at 10 mg/kg/day administered for 16 days measured 24 hrs after last drug dosage relative to total body weight (reference value: 1.10 +/- 0.17%); format: ADME, organism-based, Testis; conditions: in vivo
[6] = Solubility of the compound in 1% CMC; format: physicochemical
Rattus norvegicus [7] = test: Effect on liver weight in rat at 10 mg/kg/day administered for 16 days measured 24 hrs after last drug dosage relative to total body weight (reference value: 4.54 +/- 0.29%); format: ADME, organism-based; conditions: in vivo
Rattus norvegicus [8] = test: Uterotrophic activity in ovariectomized Sprague-Dawley rat assessed as uterine weight administered for 3 days (reference value: 100 +/- 27%); format: organism-based, Uterus; conditions: in vivo, 72 h
[9] = Toxicity in ip dosed CF1 mouse assessed as animal death; format: organism-based; conditions: in vivo
In short: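 Male CF1 mice given active propanones ip over 10 mg to 6 g/kg where solubility allowed; deaths recorded to estimate LD50.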

Rattus norvegicus [10] = test: Effect on kidney weight in rat at 10 mg/kg/day administered for 16 days measured 24 hrs after last drug dosage relative to total body weight (reference value: 0.96 +/- 0.08%); format: ADME, organism-based; conditions: in vivo
Rattus norvegicus [11] = test: Effect on vesicular gland weight in rat at 10 mg/kg/day administered for 16 days measured 24 hrs after last drug dosage relative to total body weight (reference value: 0.11 +/- 0.04%); format: ADME, organism-based; conditions: in vivo
Rattus norvegicus [12] = test: Effect on heart weight in rat at 10 mg/kg/day administered for 16 days measured 24 hrs after last drug dosage relative to total body weight (reference value: 0.43 +/- 0.10%); format: ADME, organism-based; conditions: in vivo
Rattus norvegicus [13] = test: Effect on RNA content in rat liver at 10 mg/kg/day administered for 16 days (reference value: 100 +/- 8%); format: ADME, organism-based; conditions: in vivo, 384 h
Mus musculus [14] = test: Antifertility activity in CF1 mouse assessed as proportion of fetus per litter at 50 mg/kg/day, ip (reference value: 100 +/- 25%); format: ADME, organism-based; design: route intraperitoneal; conditions: in vivo
Rattus norvegicus [15] = test: Effect on lipid content in rat liver at 10 mg/kg/day administered for 16 days (reference value: 100 +/- 16%); format: ADME, organism-based; conditions: in vivo, 384 h
Rattus norvegicus [16] = test: Hypocholesterolemic activity in rat assessed as serum triglyceride level at 10 mg/kg/day administered for 8 days (reference value: 100 +/- 15%); format: functional
In short: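 Male Sprague-Dawley rats dosed orally at 10 mg/kg/day in 1% CMC. Serum triglycerides were measured with a stat pack kit after 8 days of dosing. Expressed as percent of vehicle control, N = 8; Student's t test.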

Rattus norvegicus [17] = test: Effect on protein content in rat liver at 10 mg/kg/day administered for 16 days (reference value: 100 +/- 6%); format: ADME, organism-based; conditions: in vivo, 384 h
Rattus norvegicus [18] = test: Effect on glycogen content in rat liver at 10 mg/kg/day administered for 16 days (reference value: 100 +/- 24%); format: ADME, organism-based; conditions: in vivo, 384 h
Mus musculus [19] = test: Antifertility activity in CF1 mouse assessed as proportion of pregnant animals at 50 mg/kg/day, ip (reference value: 100%); format: ADME, organism-based; design: route intraperitoneal; conditions: in vivo
Mus musculus [20] = test: Antifertility activity in CF1 mouse assessed as proportion of reabsorption litter at 50 mg/kg/day, ip (reference value: 100 +/- 25%); format: ADME, organism-based; design: route intraperitoneal; conditions: in vivo
Rattus norvegicus [21] = test: Effect on DNA content in rat liver at 10 mg/kg/day administered for 16 days (reference value: 100 +/- 25%); format: ADME, organism-based; conditions: in vivo, 384 h
Mus musculus [22] = species on record: Mus musculus; test: Antifertility activity in CF1 mouse assessed as proportion of fetus per litter at 10 ug (reference value: 100 +/- 25%); format: ADME, organism-based; conditions: in vivo
Mus musculus [23] = species on record: Mus musculus; test: Antifertility activity in CF1 mouse assessed as proportion of reabsorption litter at 10 ug (reference value: 100 +/- 25%); format: ADME, organism-based; conditions: in vivo
Mus musculus [24] = species on record: Mus musculus; test: Antifertility activity in CF1 mouse assessed as proportion of pregnant animals at 10 ug (reference value: 100%); format: ADME, organism-based; conditions: in vivo

SMILES	Activity (Rattus norvegicus [1]) [%]	Activity (Rattus norvegicus [2]) [%]	Activity (Rattus norvegicus [3]) [%]	other results
O=C(COc1ccccc1)COc1ccccc1	104	87	90	–
COc1ccccc1OCC(=O)COc1ccccc1OC	102	83	79	–
O=C(COc1ccc(I)cc1)COc1ccc(I)cc1	100	103	93	–
O=C(COCc1ccc(Cl)cc1)COCc1ccc(Cl)cc1	106	88	92	–
CC(=O)C(O)(Cc1ccccc1)Cc1ccccc1	88	77	84	–
Cc1ccc(OCC(=O)C(O)(Cc2ccccc2)Cc2ccccc2)cc1	80	72	70	–
Cc1ccc(CCC(=O)CCc2ccc(C)cc2)cc1	91	86	96	–
O=C(CS(=O)(=O)c1ccc(Cl)cc1)CS(=O)(=O)c1ccc(Cl)cc1	82	86	91	–
CCCCCCCCCCCCCCCCOCC(=O)COCCCCCCCCCCCCCCCC	88	89	91	–
CCC(=O)c1ccc(OCC(=O)CCl)cc1	79	89	90	–
Cc1cc(OCC(=O)COc2cc(C)c(Cl)c(C)c2)cc(C)c1Cl	78	70	61	Activity (Rattus norvegicus [4]): 0.27%; Activity (Rattus norvegicus [5]): 0.91%; solubility [6]: Insoluble; Activity (Rattus norvegicus [7]): 4.66%; Activity (Rattus norvegicus [8]): 83%; LD50 [9]: > 6000 mg/kg; Activity (Rattus norvegicus [10]): 1.02%; Activity (Rattus norvegicus [11]): 0.1%
O=C(COc1ccc(F)cc1)COc1ccc(F)cc1	88	87	82	–
O=C(COc1ccc(Br)cc1)COc1ccc(Br)cc1	74	85	85	–
Cc1ccc(OCC(=O)COc2ccc(Cl)cc2)cc1	108	84	75	–
COc1ccc(OCC(=O)COc2ccc(Cl)cc2)cc1	102	88	84	–
Cc1cccc(OCC(=O)COc2cccc(C)c2)c1	115	119	97	–
CCc1ccc(OCC(=O)COc2ccc(CC)cc2)cc1	70	60	64	Activity (Rattus norvegicus [4]): 0.27%; Activity (Rattus norvegicus [5]): 1.14%; solubility [6]: Insoluble; Activity (Rattus norvegicus [7]): 4.28%; Activity (Rattus norvegicus [8]): 62%; LD50 [9]: > 3000 mg/kg; Activity (Rattus norvegicus [10]): 0.87%; Activity (Rattus norvegicus [11]): 0.15%

SMILES	Activity (Rattus norvegicus [1]) [%]	Activity (Rattus norvegicus [2]) [%]	Activity (Rattus norvegicus [3]) [%]	other results
COc1ccc(OCC(=O)COc2ccc(OC)cc2)cc1	76	51	60	Activity (Rattus norvegicus [4]): 0.22%; Activity (Rattus norvegicus [5]): 1.22%; Activity (Rattus norvegicus [12]): 0.54%; Activity (Rattus norvegicus [7]): 4.73%; Activity (Rattus norvegicus [8]): 70%; LD50 [9]: 6000 mg/kg; Activity (Rattus norvegicus [10]): 1.04%; Activity (Rattus norvegicus [11]): 0.11%
CCOc1ccc(OCC(=O)COc2ccc(OCC)cc2)cc1	77	96	85	–
CCCc1ccc(OCC(=O)COc2ccc(CCC)cc2)cc1	94	88	78	–
CC(C)(C)c1ccc(OCC(=O)COc2ccc(C(C)(C)C)cc2)cc1	87	95	83	–
O=C(CSc1ccc(Cl)cc1)CSc1ccc(Cl)cc1	70	73	66	Activity (Rattus norvegicus [4]): 0.25%; Activity (Rattus norvegicus [5]): 1.13%; solubility [6]: Insoluble; Activity (Rattus norvegicus [7]): 4.53%; Activity (Rattus norvegicus [8]): 86%; LD50 [9]: > 3000 mg/kg; Activity (Rattus norvegicus [10]): 0.94%; Activity (Rattus norvegicus [11]): 0.12%
Cc1cc(Cl)c(OCC(=O)COc2cc(C)c(C)cc2Cl)cc1C	79	65	58	Activity (Rattus norvegicus [4]): 0.27%; Activity (Rattus norvegicus [5]): 1.24%; Activity (Rattus norvegicus [12]): 0.52%; solubility [6]: Insoluble; Activity (Rattus norvegicus [7]): 4.8%; Activity (Rattus norvegicus [8]): 56%; LD50 [9]: > 2000 mg/kg; Activity (Rattus norvegicus [10]): 1.06%; Activity (Rattus norvegicus [11]): 0.16%
O=C(CSc1ccccc1)CSc1ccccc1	96	101	79	–
O=C(COc1cc(Cl)c(Cl)cc1Cl)COc1cc(Cl)c(Cl)cc1Cl	94	82	97	–
O=C(COc1ccc(Cl)cc1)COc1ccc(Cl)cc1	81	64	62	Activity (Rattus norvegicus [13]): 99%; Activity (Rattus norvegicus [4]): 0.26%; Activity (Rattus norvegicus [5]): 1.23%; Activity (Mus musculus [14]): 84%; Activity (Rattus norvegicus [15]): 101%; Activity (Rattus norvegicus [16]): 108%; Activity (Rattus norvegicus [12]): 0.39%; solubility [6]: Insoluble; Activity (Rattus norvegicus [7]): 4.51%; Activity (Rattus norvegicus [17]): 91%; Activity (Rattus norvegicus [8]): 48%; LD50 [9]: > 2000 mg/kg; Activity (Rattus norvegicus [18]): 105%; Activity (Mus musculus [19]): 100%; Activity (Mus musculus [20]): 30%; Activity (Rattus norvegicus [10]): 0.86%; Activity (Rattus norvegicus [11]): 0.14%; Activity (Rattus norvegicus [21]): 78%
O=C(COc1cccc(Cl)c1)COc1cccc(Cl)c1	97	91	84	–
O=C(COc1ccccc1Cl)COc1ccccc1Cl	69	69	70	Activity (Rattus norvegicus [4]): 0.27%; Activity (Rattus norvegicus [5]): 1.21%; Activity (Rattus norvegicus [7]): 4.66%; Activity (Rattus norvegicus [10]): 1.02%; Activity (Rattus norvegicus [11]): 0.23%
Cc1ccccc1OCC(=O)COc1ccccc1C	90	92	90	–
CC(Cc1ccccc1)C(=O)C(C)Cc1ccccc1 (centres undefined)	–	–	–	Activity (Mus musculus [14]): 0%; Activity (Mus musculus [19]): 0%; Activity (Mus musculus [20]): 0%
Cc1ccc(/C=C/C(=O)/C=C/c2ccc(C)cc2)cc1	94	83	96	–
CCOC(=O)C(C)(C)Oc1ccc(Cl)cc1 [CLOFIBRATE]	111	98	106	–
CC/C(=C(/CC)c1ccc(O)cc1)c1ccc(O)cc1 [DIETHYLSTILBESTROL]	–	–	–	Activity (Mus musculus [22]): 0%; Activity (Mus musculus [23]): 0%; Activity (Mus musculus [24]): 0%
C#C[C@]1(O)CC[C@H]2[C@@H]3CCc4cc(O)ccc4[C@H]3CC[C@@]21C [ETHINYL ESTRADIOL]	–	–	–	Activity (Rattus norvegicus [8]): 231%
